Values belong to the molecule of their own block, whether it stands above or below them.
Experiments:
[1] = target: T1, Myosin-IIIb (Homo sapiens) (UniProt Q8WXR4); test: Inhibition of human recombinant MYO3B at 500 nM in presence of ATP by radiometric assay relative to control
T1 sequence (whole entry): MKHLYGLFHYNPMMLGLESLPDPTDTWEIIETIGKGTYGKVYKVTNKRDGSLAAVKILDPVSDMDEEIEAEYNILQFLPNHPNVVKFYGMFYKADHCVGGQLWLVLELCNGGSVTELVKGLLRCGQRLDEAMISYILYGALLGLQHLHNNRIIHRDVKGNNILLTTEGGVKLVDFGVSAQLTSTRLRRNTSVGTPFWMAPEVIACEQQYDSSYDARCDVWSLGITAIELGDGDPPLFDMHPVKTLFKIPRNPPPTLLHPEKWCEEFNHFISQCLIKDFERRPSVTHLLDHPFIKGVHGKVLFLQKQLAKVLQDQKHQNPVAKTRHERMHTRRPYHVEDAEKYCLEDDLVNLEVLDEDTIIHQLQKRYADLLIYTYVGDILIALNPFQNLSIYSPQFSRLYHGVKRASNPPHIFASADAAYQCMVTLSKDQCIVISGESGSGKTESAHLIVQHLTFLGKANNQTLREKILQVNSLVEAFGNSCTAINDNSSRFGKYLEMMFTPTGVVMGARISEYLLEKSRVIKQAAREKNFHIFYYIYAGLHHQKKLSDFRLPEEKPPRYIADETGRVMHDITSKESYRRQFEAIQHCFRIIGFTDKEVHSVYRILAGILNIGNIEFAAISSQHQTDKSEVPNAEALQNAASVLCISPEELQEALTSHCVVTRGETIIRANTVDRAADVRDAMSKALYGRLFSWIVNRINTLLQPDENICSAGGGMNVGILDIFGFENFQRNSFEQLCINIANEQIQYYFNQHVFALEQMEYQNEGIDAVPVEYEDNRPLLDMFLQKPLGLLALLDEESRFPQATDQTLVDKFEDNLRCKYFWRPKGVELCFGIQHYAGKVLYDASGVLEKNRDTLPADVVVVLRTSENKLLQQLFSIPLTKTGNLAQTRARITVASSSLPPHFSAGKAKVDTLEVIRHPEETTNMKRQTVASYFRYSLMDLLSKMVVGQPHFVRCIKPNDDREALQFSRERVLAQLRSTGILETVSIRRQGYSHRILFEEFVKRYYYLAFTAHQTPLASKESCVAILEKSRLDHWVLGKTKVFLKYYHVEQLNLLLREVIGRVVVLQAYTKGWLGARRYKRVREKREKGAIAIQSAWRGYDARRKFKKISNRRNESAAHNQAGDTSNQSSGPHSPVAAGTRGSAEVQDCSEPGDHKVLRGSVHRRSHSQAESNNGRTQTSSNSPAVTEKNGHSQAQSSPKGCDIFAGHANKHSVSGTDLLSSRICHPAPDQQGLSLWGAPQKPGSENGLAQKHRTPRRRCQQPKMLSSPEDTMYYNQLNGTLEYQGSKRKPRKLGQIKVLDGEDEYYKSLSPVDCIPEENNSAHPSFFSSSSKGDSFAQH

[2] = target: 5'-AMP-activated protein kinase catalytic subunit alpha-1 (Homo sapiens) (UniProt Q13131); test: Inhibition of human recombinant AMPKa1 at 500 nM in presence of ATP by radiometric assay relative to control
Chain of 5'-AMP-activated protein kinase catalytic subunit alpha-1 (Homo sapiens) (Q13131 whole entry, looked up): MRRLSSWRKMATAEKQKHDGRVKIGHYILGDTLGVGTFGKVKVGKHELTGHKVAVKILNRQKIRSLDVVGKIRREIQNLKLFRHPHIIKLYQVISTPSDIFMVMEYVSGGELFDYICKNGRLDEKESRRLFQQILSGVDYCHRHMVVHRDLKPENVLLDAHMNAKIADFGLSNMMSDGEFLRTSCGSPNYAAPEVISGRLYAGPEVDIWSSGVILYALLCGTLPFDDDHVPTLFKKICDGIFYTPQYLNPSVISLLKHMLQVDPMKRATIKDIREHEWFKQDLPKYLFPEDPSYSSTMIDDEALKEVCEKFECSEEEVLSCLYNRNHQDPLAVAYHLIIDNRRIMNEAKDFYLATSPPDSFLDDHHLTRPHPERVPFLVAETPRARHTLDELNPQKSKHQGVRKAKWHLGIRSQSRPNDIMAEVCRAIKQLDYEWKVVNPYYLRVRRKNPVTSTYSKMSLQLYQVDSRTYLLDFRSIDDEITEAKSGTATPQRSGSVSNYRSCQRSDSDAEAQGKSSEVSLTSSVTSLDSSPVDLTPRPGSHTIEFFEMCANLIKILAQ
Method in brief: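 Panel of 327 recombinant human kinases, each assayed in vitro by radiometric activity assay in duplicate at a single inhibitor concentration per compound, chosen with reference to its ULK1 inhibition. Activity remaining was expressed as percent of vehicle control, and percent inhibition was calculated as 100 minus percent activity remaining.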

[3] = target: T2, Serine/threonine-protein kinase Sgk1 (Homo sapiens) (UniProt O00141); test: Inhibition of human recombinant SGK1 at 15 nM related to control ULK1
T2 sequence (whole entry): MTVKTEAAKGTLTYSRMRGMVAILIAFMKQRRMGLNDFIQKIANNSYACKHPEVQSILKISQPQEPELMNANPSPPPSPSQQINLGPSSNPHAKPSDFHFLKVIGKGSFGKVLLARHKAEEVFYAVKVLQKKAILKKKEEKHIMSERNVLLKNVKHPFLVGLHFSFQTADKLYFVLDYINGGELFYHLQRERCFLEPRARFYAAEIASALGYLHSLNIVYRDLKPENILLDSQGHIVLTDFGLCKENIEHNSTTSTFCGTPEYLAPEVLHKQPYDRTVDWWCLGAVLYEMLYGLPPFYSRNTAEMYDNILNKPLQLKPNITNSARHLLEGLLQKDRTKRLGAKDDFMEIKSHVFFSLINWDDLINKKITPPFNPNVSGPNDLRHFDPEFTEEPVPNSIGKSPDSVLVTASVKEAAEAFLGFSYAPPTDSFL

[4] = target: Activated CDC42 kinase 1 (Homo sapiens) (UniProt Q07912); test: Inhibition of human recombinant ACK at 40 nM related to control ULK1
Chain of Activated CDC42 kinase 1 (Homo sapiens) (Q07912 whole entry, looked up): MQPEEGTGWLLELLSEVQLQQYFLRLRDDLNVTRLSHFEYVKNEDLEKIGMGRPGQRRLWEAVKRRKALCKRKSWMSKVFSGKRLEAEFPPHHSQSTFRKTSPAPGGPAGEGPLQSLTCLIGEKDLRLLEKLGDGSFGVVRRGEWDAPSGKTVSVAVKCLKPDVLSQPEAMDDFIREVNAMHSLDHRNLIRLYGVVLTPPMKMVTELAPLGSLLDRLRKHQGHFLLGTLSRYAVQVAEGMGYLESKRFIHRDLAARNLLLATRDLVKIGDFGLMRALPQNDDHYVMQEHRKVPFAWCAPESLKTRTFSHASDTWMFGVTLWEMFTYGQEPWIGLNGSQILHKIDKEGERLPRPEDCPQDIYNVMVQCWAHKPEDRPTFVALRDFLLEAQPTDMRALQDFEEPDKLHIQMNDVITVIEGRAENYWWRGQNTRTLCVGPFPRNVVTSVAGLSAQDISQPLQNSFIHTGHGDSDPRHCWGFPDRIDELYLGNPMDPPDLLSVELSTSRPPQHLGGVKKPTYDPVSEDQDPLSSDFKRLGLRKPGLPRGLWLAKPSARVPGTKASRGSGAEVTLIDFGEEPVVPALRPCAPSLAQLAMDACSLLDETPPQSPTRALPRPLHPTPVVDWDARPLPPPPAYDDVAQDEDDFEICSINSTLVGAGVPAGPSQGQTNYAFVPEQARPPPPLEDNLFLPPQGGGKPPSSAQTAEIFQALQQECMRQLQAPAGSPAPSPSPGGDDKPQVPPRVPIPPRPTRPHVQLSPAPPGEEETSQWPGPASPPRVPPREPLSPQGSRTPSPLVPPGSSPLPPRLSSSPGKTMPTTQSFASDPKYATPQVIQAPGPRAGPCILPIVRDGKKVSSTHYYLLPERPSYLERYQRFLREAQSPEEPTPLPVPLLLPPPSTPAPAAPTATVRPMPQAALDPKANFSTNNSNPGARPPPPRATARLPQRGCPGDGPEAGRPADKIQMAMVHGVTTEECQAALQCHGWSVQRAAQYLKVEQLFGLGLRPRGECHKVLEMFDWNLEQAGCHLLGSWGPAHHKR
Method in brief: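 Radiometric activity assays in a panel of 327 human recombinant kinases, each run in duplicate at one inhibitor concentration. Activity remaining is expressed as percent of vehicle control, and percent inhibition is calculated as 100% minus percent activity remaining.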

[5] = target: Ephrin type-A receptor 4 (Homo sapiens) (UniProt P54764); test: Inhibition of human recombinant EphA4 at 40 nM in presence of ATP by radiometric assay relative to control
Chain of Ephrin type-A receptor 4 (Homo sapiens) (P54764 whole entry): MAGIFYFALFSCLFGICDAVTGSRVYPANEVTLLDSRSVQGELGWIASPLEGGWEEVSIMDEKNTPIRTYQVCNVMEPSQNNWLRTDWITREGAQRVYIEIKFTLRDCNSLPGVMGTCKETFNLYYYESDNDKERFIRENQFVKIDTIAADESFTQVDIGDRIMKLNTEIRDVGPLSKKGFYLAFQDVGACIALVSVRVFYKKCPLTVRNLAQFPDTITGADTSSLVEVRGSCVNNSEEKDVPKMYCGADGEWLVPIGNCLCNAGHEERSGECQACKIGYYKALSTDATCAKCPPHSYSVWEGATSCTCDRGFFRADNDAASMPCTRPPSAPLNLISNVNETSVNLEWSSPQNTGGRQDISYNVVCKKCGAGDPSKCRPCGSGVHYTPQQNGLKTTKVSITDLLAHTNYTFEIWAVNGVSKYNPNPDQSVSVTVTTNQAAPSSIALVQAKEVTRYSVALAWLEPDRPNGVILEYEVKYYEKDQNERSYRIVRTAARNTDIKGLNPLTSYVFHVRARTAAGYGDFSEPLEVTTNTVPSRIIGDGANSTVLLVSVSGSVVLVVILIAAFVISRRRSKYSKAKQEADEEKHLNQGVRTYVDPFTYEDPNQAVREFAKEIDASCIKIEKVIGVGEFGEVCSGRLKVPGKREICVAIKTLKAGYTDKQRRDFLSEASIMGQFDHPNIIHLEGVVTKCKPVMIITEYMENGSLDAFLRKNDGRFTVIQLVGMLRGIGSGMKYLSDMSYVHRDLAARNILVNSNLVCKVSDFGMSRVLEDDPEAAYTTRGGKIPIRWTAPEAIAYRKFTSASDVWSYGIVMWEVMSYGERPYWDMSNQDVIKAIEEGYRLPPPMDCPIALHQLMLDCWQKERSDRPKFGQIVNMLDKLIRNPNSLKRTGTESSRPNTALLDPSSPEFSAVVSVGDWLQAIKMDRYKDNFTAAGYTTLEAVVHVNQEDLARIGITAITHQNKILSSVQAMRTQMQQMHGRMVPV

[6] = target: Serine/threonine-protein kinase PLK1 (Homo sapiens) (UniProt P53350); test: Inhibition of human recombinant PLK1 at 40 nM in presence of ATP by radiometric assay relative to control
Chain of Serine/threonine-protein kinase PLK1 (Homo sapiens) (P53350 whole entry): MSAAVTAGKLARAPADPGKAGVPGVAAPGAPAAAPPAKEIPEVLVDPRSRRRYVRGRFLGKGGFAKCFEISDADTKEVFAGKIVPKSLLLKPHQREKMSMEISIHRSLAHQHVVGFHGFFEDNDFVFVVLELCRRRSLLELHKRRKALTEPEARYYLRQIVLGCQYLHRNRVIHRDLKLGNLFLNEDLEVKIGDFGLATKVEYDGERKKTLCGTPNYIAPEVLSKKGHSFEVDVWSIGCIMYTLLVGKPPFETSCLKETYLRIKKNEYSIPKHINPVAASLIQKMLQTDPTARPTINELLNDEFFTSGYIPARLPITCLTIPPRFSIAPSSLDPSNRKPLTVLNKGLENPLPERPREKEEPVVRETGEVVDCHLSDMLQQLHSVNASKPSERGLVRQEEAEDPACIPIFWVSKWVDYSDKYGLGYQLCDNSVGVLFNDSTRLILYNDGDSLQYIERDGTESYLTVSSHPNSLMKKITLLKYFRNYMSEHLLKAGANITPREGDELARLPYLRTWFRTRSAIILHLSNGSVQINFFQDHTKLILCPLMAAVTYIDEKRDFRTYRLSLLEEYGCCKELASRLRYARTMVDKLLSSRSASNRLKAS

inhibition [1]: 11% | inhibition [2]: 51%
SMILES: CNC(=O)c1ccccc1Oc1nc(Nc2cc(OC)c(OC)c(OC)c2)ncc1Br

fold change (FC) [3]: 0.05
SMILES: CC(C)[C@H](NC(=O)c1cc(-c2cnn3cc(-c4ccc(OCCN5CCCCC5)cc4)cnc23)cs1)C(F)(F)F

fold change (FC) [4]: 0.23 | inhibition [5]: 0% | inhibition [6]: 0%
SMILES: O=C(N[C@@H](C1CC1)C(F)(F)F)c1cc(-c2cnn3cc(-c4ccc(F)cc4)cnc23)cs1

— ChEMBL document CHEMBL5653631, “A Potent and Selective ULK1 Inhibitor Suppresses Autophagy and Sensitizes Cancer Cells to Nutrient Stress” (iScience, 2018)
